Test results as given in ChEMBL document CHEMBL2010647, “N-Methylated sst2 Selective Somatostatin Cyclic Peptide Analogue as a Potent Candidate for Treating Neurogenic Inflammation” (ACS Med Chem Lett, 2011).
Active and inactive are the calls of the source. The rule behind the calls is not given here.

Legend:
[1] = target: Somatostatin receptor type 4 (Homo sapiens, UniProt P31391); assay: Binding affinity to human sst4 by in vitro receptor autoradiography assay
[2] = target: Somatostatin receptor type 2 (Homo sapiens, UniProt P30874); assay: Binding affinity to human sst2 by in vitro receptor autoradiography assay
Chain of Somatostatin receptor type 2 (P30874 whole entry): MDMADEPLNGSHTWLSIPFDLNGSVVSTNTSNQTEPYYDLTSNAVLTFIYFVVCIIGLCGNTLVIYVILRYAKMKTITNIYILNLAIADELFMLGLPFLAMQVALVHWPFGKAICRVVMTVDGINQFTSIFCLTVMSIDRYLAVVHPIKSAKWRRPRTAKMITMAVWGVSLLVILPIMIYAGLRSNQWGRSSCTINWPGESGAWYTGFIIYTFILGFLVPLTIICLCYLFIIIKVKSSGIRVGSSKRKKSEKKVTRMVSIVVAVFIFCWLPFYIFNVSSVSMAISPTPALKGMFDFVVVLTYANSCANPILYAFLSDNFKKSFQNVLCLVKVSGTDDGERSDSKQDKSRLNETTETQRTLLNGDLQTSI

[3] = target: Somatostatin receptor type 2 (Rattus norvegicus) (UniProt P30680); assay: Inhibition of sst2 in rat trachea assessed as effect on EFS-induced CGRP release in stimulated and poststimulated tracheal fraction at 500 nM after 8 mins by radioimmunoassay technique relative to control; assay type: tissue-based; design: scale not given: the % may be the effect or the level left
Chain of Somatostatin receptor type 2 (Rattus norvegicus) (P30680 whole entry, the tested form may be a part): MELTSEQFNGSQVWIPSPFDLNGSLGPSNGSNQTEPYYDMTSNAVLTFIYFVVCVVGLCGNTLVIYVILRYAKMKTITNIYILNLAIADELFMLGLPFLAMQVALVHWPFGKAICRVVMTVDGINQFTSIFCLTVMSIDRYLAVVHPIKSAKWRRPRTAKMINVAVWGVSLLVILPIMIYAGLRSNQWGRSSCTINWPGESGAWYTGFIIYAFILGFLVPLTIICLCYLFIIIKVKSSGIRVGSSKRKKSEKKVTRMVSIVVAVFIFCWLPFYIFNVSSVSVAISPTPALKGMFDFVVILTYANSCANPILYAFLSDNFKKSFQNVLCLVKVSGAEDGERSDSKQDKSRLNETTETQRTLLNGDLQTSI
How it was run: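 Whole tracheae from exsanguinated, deeply anaesthetised rats, two per 1.8 mL organ bath, equilibrated 60 min with oxygenated Krebs (pH 7.2, 37 °C, 1 mL/min perfusion). Three static 8 min fractions; EFS (40 V, 0.1 ms, 10 Hz, 120 s) in the second. Peptide (500 nM) added at the start of fractions 2 and 3. CGRP measured by RIA in 200 μL samples, normalised to wet tissue weight; n = 5.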

[4] = target: Somatostatin receptor type 5 (Homo sapiens, UniProt P35346); assay: Binding affinity to human sst5 by in vitro receptor autoradiography assay
Chain of Somatostatin receptor type 5 (P35346 whole entry): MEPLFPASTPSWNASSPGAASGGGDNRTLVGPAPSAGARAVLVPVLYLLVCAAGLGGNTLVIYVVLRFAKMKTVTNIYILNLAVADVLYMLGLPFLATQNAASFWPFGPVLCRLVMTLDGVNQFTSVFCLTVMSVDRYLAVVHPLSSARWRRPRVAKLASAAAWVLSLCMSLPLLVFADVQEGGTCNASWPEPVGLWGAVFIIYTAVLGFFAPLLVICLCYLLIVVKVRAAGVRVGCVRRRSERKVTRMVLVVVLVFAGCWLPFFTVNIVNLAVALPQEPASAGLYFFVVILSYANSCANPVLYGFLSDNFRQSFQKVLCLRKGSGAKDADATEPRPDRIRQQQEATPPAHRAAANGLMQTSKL

[5] = target: Somatostatin receptor type 1 (Homo sapiens, UniProt P30872); assay: Binding affinity to human sst1 by in vitro receptor autoradiography assay
Chain of Somatostatin receptor type 1 (P30872 whole entry): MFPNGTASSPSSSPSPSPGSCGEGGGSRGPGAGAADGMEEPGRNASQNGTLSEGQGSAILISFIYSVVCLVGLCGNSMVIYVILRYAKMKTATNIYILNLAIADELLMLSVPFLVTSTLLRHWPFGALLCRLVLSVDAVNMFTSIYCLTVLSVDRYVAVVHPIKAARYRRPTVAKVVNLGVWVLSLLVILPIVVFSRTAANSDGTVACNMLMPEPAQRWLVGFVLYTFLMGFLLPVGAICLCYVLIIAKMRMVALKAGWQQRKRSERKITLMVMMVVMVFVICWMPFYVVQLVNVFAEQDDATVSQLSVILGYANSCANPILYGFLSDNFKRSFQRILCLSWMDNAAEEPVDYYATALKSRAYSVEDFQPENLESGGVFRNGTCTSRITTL

[6] = target: Somatostatin receptor type 3 (Homo sapiens, UniProt P32745); assay: Binding affinity to human sst3 by in vitro receptor autoradiography assay
Chain of Somatostatin receptor type 3 (P32745 whole entry): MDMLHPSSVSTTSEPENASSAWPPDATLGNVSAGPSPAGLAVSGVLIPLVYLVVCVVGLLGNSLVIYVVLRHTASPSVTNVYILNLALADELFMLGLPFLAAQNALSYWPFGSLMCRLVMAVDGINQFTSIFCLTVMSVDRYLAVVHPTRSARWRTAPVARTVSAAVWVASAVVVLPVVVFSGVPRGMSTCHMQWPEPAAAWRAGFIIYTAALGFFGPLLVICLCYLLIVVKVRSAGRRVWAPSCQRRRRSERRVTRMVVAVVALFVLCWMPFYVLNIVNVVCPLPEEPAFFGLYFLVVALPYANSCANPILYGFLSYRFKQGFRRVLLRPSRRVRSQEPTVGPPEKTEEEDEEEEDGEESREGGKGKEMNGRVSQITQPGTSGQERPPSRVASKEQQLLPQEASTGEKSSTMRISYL

[7] = test system: Rattus norvegicus; assay: Antiinflammatory activity in rat assessed as inhibition of mustard oil-evoked acute neurogenic plasma protein extravasation in paw skin at 100 ug/kg, ip […] administered 10 mins before induction of inflammation; assay type: functional
How it was run: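 Rats received peptide 100 μg/kg ip 10 min before inflammation was induced with 1% mustard oil on dorsal paw skin; solvent-only controls run alongside. Read-out: Evans blue accumulated per g wet skin, given as mean + SEM, n = 6–10. Tested in blocks of 14–15 rats per day over 6 days, with treatments randomized. Mann–Whitney U test vs solvent.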

Chain of Somatostatin receptor type 4 (P31391 whole entry): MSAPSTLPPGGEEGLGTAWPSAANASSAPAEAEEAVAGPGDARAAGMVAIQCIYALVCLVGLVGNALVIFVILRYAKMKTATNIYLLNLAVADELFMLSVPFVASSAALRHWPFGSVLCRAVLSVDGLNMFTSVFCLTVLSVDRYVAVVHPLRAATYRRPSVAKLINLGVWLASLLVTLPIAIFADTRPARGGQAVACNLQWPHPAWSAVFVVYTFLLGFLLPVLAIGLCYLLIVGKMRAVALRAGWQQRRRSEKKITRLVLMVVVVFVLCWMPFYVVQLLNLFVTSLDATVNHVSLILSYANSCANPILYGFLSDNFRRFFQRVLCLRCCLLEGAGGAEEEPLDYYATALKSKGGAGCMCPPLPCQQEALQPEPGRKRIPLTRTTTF

IC50 [1]	IC50 [2]	Activity [3]	IC50 [4]	IC50 [5]	IC50 [6]	SMILES	inhibition [7]	inhibition in vivo at 0.1 mg/kg [7]
> 1000 nM	4.4 nM	355%	53 nM	> 1000 nM	98 nM	CC(C)[C@@H]1NC(=O)[C@H](CCCCN)NC(=O)[C@@H](Cc2c[nH]c3ccccc23)NC(=O)[C@H](Cc2ccc(O)cc2)NC(=O)[C@H](C)N(C)C(=O)[C@H](Cc2ccccc2)N(C)C1=O		
373 nM	4.1 nM	343%	137 nM	> 1000 nM	175 nM	CC(C)[C@@H]1NC(=O)[C@H](CCCCN)N(C)C(=O)[C@@H](Cc2c[nH]c3ccccc23)NC(=O)[C@H](Cc2ccc(O)cc2)NC(=O)[C@H](C)N(C)C(=O)[C@H](Cc2ccccc2)N(C)C1=O		
		294%	81 nM	> 1000 nM	105 nM	CC(C)[C@@H]1NC(=O)[C@H](CCCCN)NC(=O)[C@@H](Cc2c[nH]c3ccccc23)NC(=O)[C@H](Cc2ccc(O)cc2)NC(=O)[C@H](C)N(C)C(=O)[C@H](Cc2ccccc2)NC1=O [SEGLITIDE]		
> 1000 nM	5.5 nM	360%	126 nM	> 1000 nM	205 nM	CC(C)[C@@H]1NC(=O)[C@H](CCCCN)NC(=O)[C@@H](Cc2c[nH]c3ccccc23)N(C)C(=O)[C@H](Cc2ccc(O)cc2)NC(=O)[C@H](C)N(C)C(=O)[C@H](Cc2ccccc2)NC1=O		
> 1000 nM	45 nM	268%	76 nM	> 1000 nM	82 nM	CC(C)[C@@H]1NC(=O)[C@H](CCCCN)NC(=O)[C@@H](Cc2c[nH]c3ccccc23)N(C)C(=O)[C@H](Cc2ccc(O)cc2)NC(=O)[C@H](C)N(C)C(=O)[C@H](Cc2ccccc2)N(C)C1=O		

SMILES	IC50 [1]	IC50 [2]	Activity [3]	IC50 [4]	IC50 [5]	IC50 [6]	inhibition [7]	inhibition in vivo at 0.1 mg/kg [7]
CC(C)[C@@H]1NC(=O)[C@H](CCCCN)N(C)C(=O)[C@@H](Cc2c[nH]c3ccccc23)N(C)C(=O)[C@H](Cc2ccc(O)cc2)NC(=O)[C@H](C)N(C)C(=O)[C@H](Cc2ccccc2)NC1=O	> 1000 nM	3.1 nM	153%	196 nM	> 1000 nM	172 nM	inactive	
CC(C)[C@@H]1NC(=O)[C@H](CCCCN)N(C)C(=O)[C@@H](Cc2c[nH]c3ccccc23)N(C)C(=O)[C@H](Cc2ccc(O)cc2)NC(=O)[C@H](C)N(C)C(=O)[C@H](Cc2ccccc2)N(C)C1=O	> 1000 nM	44 nM	100%	263 nM	> 1000 nM	200 nM		40%
CC(C)[C@@H]1NC(=O)[C@H](CCCCN)N(C)C(=O)[C@@H](Cc2c[nH]c3ccccc23)NC(=O)[C@H](Cc2ccc(O)cc2)NC(=O)[C@H](C)N(C)C(=O)[C@H](Cc2ccccc2)NC1=O	> 1000 nM	4.2 nM	182%	247 nM	> 1000 nM	308 nM	inactive	
